The entries come from a sample that favours hits as a whole.
Redox H2O2 prof: compounds producing H2O2 with reducing agent – biochemical, NIH compound library profiling, artefact control for MLSCN library redox annotation, primary screen | DTT-dependent redox cycling H2O2, phenol red/HRP absorbance; 100% = 100 µM peroxide control, 0% = buffer | activation, % at 10 µM | 0.03% of 200,000 active | AID 878, 2007;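 active = activation of at least 50% relative to the plate's high and low controls in the primary single-dose screen; inactive = activation below 50%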;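 also: compound incubated with DTT at 0.8 mM final as the reducing agent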
Hep lipid drop: inhibitors of hepatocyte lipid droplet formation, primary screen, imaging, high-throughput imaging, BODIPY stain; inhibition, % at 6.5 µM; AID 1656, 2009; 0.4% of 240,000 active; AML12 mouse hepatocytes, oleate lipid droplets;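 active = lipid droplet intensity inhibited by at least 50%, with more than 500 cells counted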
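Material – AML12 mouse liver cells · Also added – oleate loading, 100 µM · Compound dosing – 6.5 µM single-point dosing · Times – overnight treatment with compound plus oleate · Measured by – fluorescence imaging, 20x objective, two fields per well · Read-out – percent inhibition of filter-corrected integrated lipid droplet intensity per well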
Lmaj promast: Leishmania major promastigote growth inhibition, primary screen | AID 1063, 2008 | inhibition, % at 10 µM | 9% of 200,000 active | Leishmania major promastigotes, resazurin fluorescence viability; in the data active = inhibition above about 50%;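 also: promastigotes grown with compound for 44 hours at 28 °C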
MPTP block: mitochondrial permeability transition pore inhibitors, primary screen, biochemical, isolated mouse mitochondria, absorbance; Ca2+ swelling absorbance, 30 min; inhibition, % at 10 µM; 1.4% of 360,000 active;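 active = inhibition of 50% or more, scaled per plate between neutral and stimulator controls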;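 also: 0% = DMSO wells given calcium and 100% = 1 mM EGTA wells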
T cruzi repl: inhibitors of intracellular T. cruzi growth, primary screen, luminescence, NIH3T3 host cells. 1.4% of 300,000 active. AID 1885, 2009. T. cruzi beta-gal in NIH3T3, 90 h. inhibition, % (no concentration beside the values);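 active = mean inhibition across valid replicates above about 55%, limit read from the data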;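 also: signal also drops with host cell toxicity which is not excluded here; 0% = plate median of DMSO wells and 100% = zero luminescence signal; higher percent means less beta-gal luminescence so fewer parasites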
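compound dosing = single 50 nL compound addition per well in DMSO | material = NIH/3T3 host cells with β-galactosidase reporter T. cruzi | input = 5,000 host fibroblasts per well | timing = ≥90 h infection period, 3 h prior cell attachment | read-out basis = percent inhibition of parasite-derived β-gal signal | detection = GalScreen β-gal luminescence, detergent lysis, 60 min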
Numbers without * were called inactive; · = no result given.

SMILES | Redox H2O2 prof | Hep lipid drop | Lmaj promast | MPTP block | T cruzi repl
CC(NC(=O)CCc1ccc(S(=O)(=O)NC2CCCCC2)cc1)c1ccccc1 (centres undefined) | 0.1 | 0.8 | 95.6* | -0.5 | -3.3
Cc1ccsc1C(=O)OCC(=O)N1CCc2ccccc2C1 | -2.1 | 3.2 | -9.1 | -0.3 | 0.7
O=C1OC(c2ccc(F)cc2)=C/C1=C\c1ccc([N+](=O)[O-])o1 | -0.3 | -0.3 | 100.4* | · | 66.1*
O=C(CCCc1ccccc1)N1CCN(C2CCCCC2)CC1 | · | -2.8 | · | 0.9 | -29.7
CCOC(=O)N1CCN(Cc2ccc3ccccc3c2)CC1 | · | -1.3 | · | -0.5 | -2.4
Cc1cccc(CS(=O)(=O)c2nnc([C@H](Cc3ccccc3)NC(=O)OC(C)(C)C)o2)c1 | 0.3 | · | 1.0 | 1.1 | 42.6
Cc1ccc(N(Cc2ccc(C(=O)NCCSc3ccccn3)cc2)S(C)(=O)=O)cc1C | 0.5 | 12.7 | 67.5* | 0.4 | 10.9
COc1ccccc1C1CC(c2cccc(NS(C)(=O)=O)c2)=NN1S(=O)(=O)c1ccccc1 (centres undefined) | · | -5.4 | · | 1.1 | -2.7
COC(=O)c1ccccc1NC(=O)CN(c1c(C)cccc1C)S(C)(=O)=O | · | -11.5 | · | -0.2 | 7.1
COc1ccc(CCC(=O)N2CCCSC2=Nc2ccc(C(C)=O)cc2)cc1 | -0.1 | 14.1 | 97.8* | 2.2 | 3.0
CC(C)(C)c1ccc2c(c1)OC(C(=O)N/N=C\c1ccncc1)CO2 (centres undefined) | · | 1.0 | · | 32.6 | -0.3
CCOC(=O)c1c(NC(=O)C2=C(C)NC(=S)NC2c2ccc(F)cc2F)sc(C)c1C (centres undefined) | -0.1 | 7.4 | 27.2 | 3.2 | 28.1
CCN1CCN(C(=S)c2ccc([N+](=O)[O-])cc2)CC1 | 0.4 | 20.7 | 57.7* | 0.2 | -2.8
O=C(c1ccc(Cl)cc1)C1CCCN(Cc2cnn(-c3ccccc3)c2)C1 (centres undefined) | 1.4 | -3.5 | 84.2* | 6.2 | 61.1*
CC1CCN(S(=O)(=O)c2ccc(NC(=O)c3ccccc3F)cc2)CC1 | · | -6.1 | · | -1.6 | -0.8
COc1ccc(N/C=C(\C#N)S(=O)(=O)c2ccc(Cl)cc2)c(OC)c1 | · | 4.8 | · | 1.1 | 13.3
Cc1ccc(C(=O)/C=C/c2ccc(Br)cc2)o1 | 0.5 | · | 78.9* | 0.7 | -19.0
Cc1ccc(Oc2ccc3c(c2)C(=O)N(c2ccc(S(=O)(=O)Nc4nccs4)cc2)C3=O)cc1 | -0.3 | · | -7.0 | 4.1 | 0.4
Cc1ccc([C@@H]2CC(=O)[C@@H]3CN(S(=O)(=O)c4ccc(C)cc4)[C@H](c4ccccc4F)C[C@@H]3N2S(=O)(=O)c2ccc(C)cc2)cc1 | · | · | · | -0.5 | ·
CCOC(=O)c1ccc(NC(=S)NN2CCOCC2)cc1 | 0.3 | -1.4 | 53.2* | 1.7 | -5.3
Cc1ccc(NS(=O)(=O)c2cc(Br)cnc2N)c(Cl)c1 | · | 1.1 | · | 6.3 | -10.5
COc1c(Cl)cc(Cl)cc1C(=O)Nc1ccc(CN2CCOCC2)cc1 | · | -10.3 | · | 2.3 | -31.0
COc1ccc(OC)c(NC(=O)Cc2csc(NC(=O)Nc3ccccc3OC)n2)c1 | · | · | · | 0.3 | -4.9
CCN(CC)CCn1c(NC(=O)c2ccc(C(F)(F)F)cc2)nc2ccccc21 | -0.7 | 0.7 | 13.8 | 1.5 | 62.0*
CCn1c(NC(=O)c2ccc(C)cc2)c2ccccc2nc1=O | -3.1 | 15.4 | 76.9* | 3.4 | -0.6
SMILES | Redox H2O2 prof | Hep lipid drop | Lmaj promast | MPTP block | T cruzi repl
Cc1ccccc1NC(=O)C(=O)NNC(=O)COc1ccc2ccccc2c1 | · | 4.3 | · | 3.1 | -10.2
O=C(Nc1nc2n(n1)C(c1ccc(Cl)cc1)CC(c1ccc(Cl)cc1)N2)c1ccco1 (centres undefined) | 2.7 | -13.3 | 75.7* | · | -15.5
Cc1ccc(C(=O)N2CC=C(c3ccccc3)CC2)s1 | · | · | · | -1.4 | -4.7
Cc1ccccc1Nc1nc(-c2sc(NC(=O)c3ccco3)nc2C)cs1 | -3.2 | 38.6 | 47.8 | 0.2 | -17.5
COc1ccc(/C=C2\CN(Cc3ccccc3)C/C(=C\c3ccc(OC)c(O)c3)C2=O)cc1O | · | -21.5 | · | 0.1 | 6.7
O=C(N/C(=C/c1ccc(Cl)cc1)c1nc2ccccc2[nH]1)c1ccco1 | -3.5 | · | 39.0 | -0.1 | -15.3
Cc1ccc(S(=O)(=O)N(c2cccc(C(F)(F)F)c2)C2C=CS(=O)(=O)C2)cc1 (centres undefined) | 0.3 | · | 28.7 | -0.3 | 0.5
CC(C)Oc1ccc(OCCNC2CCCC2)cc1 | 0.2 | -10.3 | 78.8* | 3.6 | 8.2
CC1CCC(C(C)C)C(OC(=O)Cn2c(-c3ccccc3)[n+](C)c3ccccc32)C1 (centres undefined) | -0.7 | -7.3 | 100.5* | 20.4 | 46.2
COC(=O)c1cc(=O)n(CCc2ccc(OC)cc2)c(=Nc2ccc(F)c(Cl)c2)s1 | -0.8 | · | 99.8* | 0.9 | 42.4
CCC1CCCCN1C(=O)Cn1c(=O)n(CCCC(=O)NCc2ccco2)c(=O)c2sccc21 (centres undefined) | · | 0.3 | · | -0.4 | -1.1
c1ccc(CC2CCN(C(c3cccs3)c3nnnn3C3CCCC3)CC2)cc1 (centres undefined) | -2.0 | -50.0 | 64.2* | 1.8 | 5.8
COc1ccc2[nH]c(=O)c(CN(Cc3cccs3)C(=S)Nc3cccc(C)c3)cc2c1 | 0.9 | -43.7 | 99.7* | 3.1 | 41.2
Cc1[nH]c2ccccc2c1C(=O)C(C)OC(=O)c1ccc([N+](=O)[O-])o1 (centres undefined) | -0.3 | -5.9 | 99.0* | 1.1 | 17.9
COc1cccc(N2CCN(C(=O)/C=C/c3ccco3)CC2)c1 | -2.1 | 13.0 | 3.5 | 0.3 | -8.4
CCCCCCn1nc(C(=O)Nc2nc3c(s2)CCCC3)c2ccccc2c1=O | -0.3 | -8.9 | 50.4* | 1.3 | 48.8
O=c1[nH]c(=S)[nH]c2sc3c(c12)CCCCCC3 | · | -15.0 | · | -0.1 | 4.1
Cc1cccc(OCC(=O)N2CCC(N3CCCCCC3)CC2)c1 | 0.0 | · | 92.2* | 0.9 | 19.0
Cc1cccc(OCC(=O)NNC(=O)c2ccc3nc[nH]c3c2)c1 | · | · | · | -1.0 | ·
O=[N+]([O-])c1ncn(Cc2c(Cl)cccc2Cl)n1 | 0.3 | -0.1 | 11.7 | 1.5 | 34.7
CNC(=O)c1c(NC(=O)CCS(=O)(=O)c2ccc(F)cc2)sc(C)c1C | · | · | · | -0.9 | -10.0
CN(CCNC(=O)CCCOc1cc(=O)n(C)c2ccccc12)Cc1ccccc1 | -1.2 | -10.8 | 1.1 | 1.1 | 34.8
CC1CCN(CC(=O)Nc2cccc(C(=O)Nc3cccc(C(F)(F)F)c3)c2)CC1 | -0.2 | -13.1 | 82.0* | 37.7 | 41.1
